96 compounds from ChEMBL document CHEMBL4513216, “Probing the Open Global Health Chemical Diversity Library for Multistage-Active Starting Points for Next-Generation Antimalarials” (ACS Infect Dis, 2020) can be followed below.

A short description of this series: Toxicity liver stage against HepG2, at 10uM. The format is cell-based. Set-up: test concentration 10 uM, cell line HepG2-A16-CD81EGFP. The conditions noted are these: human, HepG2-A16-CD81EGFP cells; read-out: INHIBITION
A digest of the protocol:
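Uninfected HepG2-A16-CD81EGFP cells, 3 × 10^3 per well, 1536-well, plated on prespotted compound at 10 μM final, parasite-free screening media added to match infected plates; puromycin 10 μM positive, DMSO 0.5% negative; run in parallel with 48 h PbLuc assay at 37 °C, 5% CO2; viability by CellTiter-Glo luminescence, normalized to controls.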
For `O=C(NCc1ccco1)c1cccc(C(=O)NCc2ccco2)n1`, the cytotoxicity at 10 µM was found to be 5.7%.

Turning to `Cc1c(C(=O)N2CCC(O)(CN(C)C)C2)c2cc(O)ccc2n1C` (stereo unspecified), the cytotoxicity at 10 µM is -120%.

With `COc1cccc(CCCn2cnnc2[S+](C)[O-])c1` (stereo unspecified), the cytotoxicity at 10 µM is -12.7%. For `Cc1ncc(CC(=O)N2CCC3(CCC(=O)N(CCO)C3)CC2)c(=O)[nH]1` the value was -44.7%. Regarding `COCCc1noc(CN2CCC(c3ccccc3C(=O)O)C2)n1` (stereo unspecified), the cytotoxicity at 10 µM was -3.03%.

Regarding `CC(C)c1nnc(NC(=O)c2cccc(OCC(F)(F)F)n2)[nH]1`, the cytotoxicity at 10 µM was -1.26%. For `CC(=O)N1CCC(Cc2ccc(-c3ccnn3C)nc2)CC1` the value was 2.74%. As to `NC(=O)c1cc(C2CCCN(CCCOc3ccccc3)C2)n[nH]1` (stereo unspecified), the cytotoxicity at 10 µM is -12.1%. The same measure for `Cn1cc(CN(C(=O)c2ccc(O)c(Cl)c2)C2CC2)cn1`: 5.17%; for `Cc1cnn(CCC(=O)N2CCN(c3ncccc3Cl)CC2)c1`: 2.41%; for `CC(C)c1nc(CN(C)Cc2cnc(N3CCOCC3)nc2)no1`: 10.1%. The same measure for `O=C(COCc1nc(-c2ccncc2)no1)N1CCOCC1`: -7.08%; for `O=C(NC[C@H]1OC[C@@H]2CCN(c3ccccn3)C[C@@H]21)c1ccco1`: 1.32%; for `O=S(=O)(CCCNC1CCc2ncnn2C1)c1ccccc1` (stereo unspecified): 2.53%.

With `CCn1ccnc1C1CCN(C(=O)C(O)c2ccc(Cl)cc2)CC1` (stereo unspecified), the cytotoxicity at 10 µM was -0.65%. On to `CCC1CCCCCN1C(=O)c1coc(S(=O)(=O)N(C)C)c1` (stereo unspecified), for which the cytotoxicity at 10 µM was 1.66%. The same measure for `O=C(CCC(F)(F)F)NCC1CCCS1` (stereo unspecified): -1.58%; for `O=C(C1CCCO1)N1CCc2onc(-c3ccc(Cl)cc3)c2C1` (stereo unspecified): -65.8%.

`CNc1nc2c(s1)C(c1c(F)cccc1Cl)CC(=O)N2` (stereo unspecified): the cytotoxicity at 10 µM was -14.7%. The same measure for `COc1cccc(N2CCN(C(=O)CCO)CC2=O)c1`: 3.75%; for `Cn1nccc1CNC(=O)Cn1nc(C(F)(F)F)cc1C1CC1`: -6.36%. For `CNc1cncc(C2CCCN2Cc2c[nH]cn2)n1` (stereo unspecified) the value was 0.192%; for `O=C(c1ccccn1)N1CCc2c(nc(N3CCCC3)[nH]c2=O)C1`, -5.71%; for `Cc1ccc(-c2nc(CN3CCCC3Cn3cc(C)cn3)no2)cc1` (stereo unspecified), 4.07%.

In the case of `CC(C)NC(=O)c1ccc2nnc(C3CN(C)CCN3C)n2c1` (stereo unspecified), the cytotoxicity at 10 µM is -139%. The same measure for `Cc1ccc(CNCC2CNc3cc(C)nn3C2)cn1` (stereo unspecified): -7.07%; for `CC(C)(C)n1ncc2c(=O)n(CC(=O)NCc3ccccc3Cl)cnc21`: -9.03%; for `c1ccc2ncc(CC3CCNCC3)cc2c1`: 1.8%. For `C[C@@H]1CN(C(=O)c2ccsc2)C[C@]12CCN(c1ccsc1)C2=O`, the cytotoxicity at 10 µM is 1.88%. For `COc1ccc(C(C)Nc2ncc(C(N)=O)cc2Cl)cc1F` (stereo unspecified) the value was 5.37%; for `COC(=O)N1CCC(Nc2ccc(C#N)c(Cl)c2)C1` (stereo unspecified), -8.21%. The same measure for `COc1ccc2c(c1)C1(CCN(Cc3ccccn3)CC1)N(C)CC2`: -150%; for `Cc1nc(O)cc(C2CCCN(C(=O)CN(C)c3ccccc3)C2)n1` (stereo unspecified): 12.8%; for `CN(C)c1nc2c(c(=O)[nH]1)CCN(C(=O)c1cccc3nccnc13)C2`: -10.7%. The same measure for `COC(=O)c1cccn1C1CCN(Cc2cccc(C(N)=O)c2)CC1`: -4.7%; for `Cc1cc(CN(C)C2CCCN(Cc3noc(C)n3)C2)on1` (stereo unspecified): -5.85%; for `CSc1nccc(N2CCN(C)C3(CCC(=O)N(CC4CC4)CC3)C2)n1` (stereo unspecified): 5.6%. For `CC(CNC(=O)N1CCN(Cc2ccon2)CC1)N(C)C1CC1` (stereo unspecified), the cytotoxicity at 10 µM was -6.74%. In the case of `CCc1noc(CS(=O)(=O)C(C)c2nc(C3CC3)no2)n1` (stereo unspecified), the cytotoxicity at 10 µM worked out at 11.3%. For `c1cnn(CCCO[C@@H]2CC[C@H]3[C@H]2OCCN3CC2CCOCC2)c1` the value was 7.77%; for `O=C1NCCCCC1Sc1nnc(-c2cccnc2)n1C1CC1` (stereo unspecified), -3.86%; for `CCO[C@@H]1CC[C@H]2[C@H]1OCCN2C(=O)CC1=CCCCC1`, 2.91%. The same measure for `CC(CN1CCOCC1)NC(=O)c1cc(Cl)c2c(c1)OCCO2` (stereo unspecified): -1.4%; for `CCCNC(=O)CN1CCCC1c1nc(Cc2ccc(F)cc2)no1` (stereo unspecified): 4.8%; for `COC(=O)c1cccn1C1CCN(C(=O)c2cc(C)ccc2O)CC1`: -3.22%. The same measure for `O=C(c1cc(-c2ccco2)cs1)N1CCCC1`: 11%; for `CC(C)NC(=O)NC[C@H]1OC[C@@H](NCc2ccc(S(C)(=O)=O)cc2)[C@@H]1O`: 6.7%; for `COCC(NC(=O)NCc1cccc(C#N)c1)c1ccco1` (stereo unspecified): 2.7%. `Cc1csc(-c2ccc(NC(=O)N3CCOCC3)cc2)n1`: the cytotoxicity at 10 µM was -9.2%. For the compound `O=S(=O)(c1ccc(F)cc1)N1CCCC(c2nccs2)C1` (stereo unspecified), the cytotoxicity at 10 µM was -6.74%. In the case of `CN1CCCC(c2nnc3n2CCN(S(=O)(=O)c2ccccc2Cl)C3)C1` (stereo unspecified), the cytotoxicity at 10 µM is -2.92%. With `Cc1ccccc1OCCN1CCN(Cc2cnn(CCO)c2)CC1`, the cytotoxicity at 10 µM is -17.9%. For `CC(C)NC(=O)[C@@H]1C[C@H](N)CN1C(=O)c1cc2c([nH]c1=O)CCCC2` the value was 10.5%.

In the case of `CCN(CC)C(=O)CCCNC(=O)Cc1nc(-c2ccco2)oc1C`, the cytotoxicity at 10 µM stood at 1.57%. The same measure for `CCc1ncnc2c1CCN(Cc1cccs1)CC2`: 4.98%. For `CC(C)COC(=O)N1CC(=O)N(Cc2ccc(Cl)cc2)CC(O)C1` (stereo unspecified) the value was -0.947%; for `CN(C)C(=O)c1cccc(CCNS(C)(=O)=O)c1`, -6.46%; for `O=C(c1ccc[nH]1)N1CCc2nnc(Cn3cccc3)n2CC1`, 3.46%.

Turning to `Cc1nc(CN2C(=O)CC[C@@H]3[C@H]2CCN3C(=O)c2ccno2)cs1`, the cytotoxicity at 10 µM was -82.7%. On to `CN(C)S(=O)(=O)N1CCC2(COCc3cnc(-c4ccccc4)nc32)C1` (stereo unspecified), for which the cytotoxicity at 10 µM was -13.6%. For `c1cnc(N2C[C@H]3CC[C@@H](C2)N(Cc2ccsc2)C3)nc1`, the cytotoxicity at 10 µM is 1.2%.

For `CN(C)C(=O)c1n[nH]c2c1CCN(Cc1nccs1)C2`, the cytotoxicity at 10 µM is -139%.

For `O=C1NCCCCC1Sc1ccccc1F` (stereo unspecified), the cytotoxicity at 10 µM was determined as 9.43%. With `Cc1nc(N)sc1C(=O)N1Cc2ccccc2OC2(CCOCC2)C1`, the cytotoxicity at 10 µM was -24.6%. For `O=C(NC1CCc2cc(Cl)ccc21)C1CCN(C(=O)C2CC2)CC1` (stereo unspecified) the value was -1.43%; for `Cc1ncc(CNCC2CCCN2c2cccnn2)s1` (stereo unspecified), 1.97%. For `O=C(CS(=O)(=O)Cc1ccc(F)cc1)NC1CCCCNC1=O` (stereo unspecified) the value was -0.252%; for `O=C(c1cc(F)cc(F)c1)N1C[C@H]2CNC[C@H]2C1`, 2.91%; for `COCCn1ccnc1C1CCCN(c2cnccn2)C1` (stereo unspecified), 3.23%.

`NCCO[C@H]1C[C@@H](O)C12CCN(C(=O)CCOc1ccccc1)CC2`: the cytotoxicity at 10 µM is 3.12%. As for `CC(=O)N1CCN(Cc2ccsc2)CC2(CC(=O)N(C)C2)C1` (stereo unspecified), the cytotoxicity at 10 µM is -1.27%.

For the compound `Cc1nc(NC2CCCC2)cc(C2CCN2C(=O)c2cccnc2)n1` (stereo unspecified), the cytotoxicity at 10 µM amounted to 0.848%. Regarding `COCC(=O)N1CCC2(CC1)CC(CC(=O)NC1CC1)c1ccccc12` (stereo unspecified), the cytotoxicity at 10 µM was determined as 0.873%. Turning to `Cc1cccnc1C(=O)N1C[C@@H]2CC[C@H](Oc3cccc(F)c3)[C@@H]2C1`, the cytotoxicity at 10 µM was 0.297%. In the case of `Nc1ncccc1C(=O)NCc1ccc(Br)cc1`, the cytotoxicity at 10 µM is 35.7%. For `O=C(NCc1ccco1)[C@H]1C[C@H]2OCC[C@H]2N(C(=O)c2ccco2)C1`, the cytotoxicity at 10 µM is 2.79%. As for `O=C(NCC1(O)CCC1)NC(c1cc(F)ccc1F)C1CC1` (stereo unspecified), the cytotoxicity at 10 µM is -4.81%. The same measure for `CCc1csc(C2CCCN(C(=O)c3cnc[nH]3)C2)n1` (stereo unspecified): 1.78%; for `O=C(Nc1cccc(CN2CCOC2=O)c1)N1CCSCC1`: -11.3%; for `CN(Cc1nc(C(C)(C)C)no1)C1CCS(=O)(=O)C1` (stereo unspecified): 15.2%. With `c1cnc(NCc2n[nH]c3c2CCN(Cc2ccncc2)C3)nc1`, the cytotoxicity at 10 µM was -3.83%. For `COc1c(CNC2CCN(c3ncccn3)CC2)c(C(C)C)nn1C` the value was -4.81%; for `Cc1ccc(CC(=O)NC(C)C(=O)N2CCS(=O)(=O)CC2)s1` (stereo unspecified), 11.2%; for `CCS(=O)(=O)NCCCNc1ncnc2cc(F)c(F)cc12`, 9.29%.

As to `Cc1nccn1CCCN1CCCC(c2ccccc2)C1` (stereo unspecified), the cytotoxicity at 10 µM was -24.8%. For the compound `O=C(Nc1ccnc(OC2CCOC2)c1)c1cccs1` (stereo unspecified), the cytotoxicity at 10 µM stood at 5.42%. Take `CN(C)S(=O)(=O)N1CC[C@H]2OCC[C@@]2(COc2cccnc2)C1`: the cytotoxicity at 10 µM was 11.2%. On to `CN(C)CCOc1ccc(CNC(=O)c2cccc3[nH]ncc23)cc1`, for which the cytotoxicity at 10 µM turned out to be 7.99%.

For the compound `Cc1cc(CNC(=O)CCCN2CCCCC2)n(C)n1`, the cytotoxicity at 10 µM was -10.3%. In the case of `CCN(C(=O)Nc1cc(C)on1)C(C)c1cccc(O)c1` (stereo unspecified), the cytotoxicity at 10 µM was found to be 2.52%. On to `Cc1cnc(N2CCC3(CC2)CC3CNC(=O)C2CCC2)nc1` (stereo unspecified), for which the cytotoxicity at 10 µM was determined as 38%. As for `COCC1CN(C(=O)c2cccn2C)Cc2ncnn2C1` (stereo unspecified), the cytotoxicity at 10 µM is -8.97%. The same measure for `O=C(c1ccc(Cn2cc(Br)cn2)cc1)N1CCCC1`: -7.86%. As to `Cc1nn(CC(C)C)c(C)c1CC(=O)N1CCCC(CNS(C)(=O)=O)C1` (stereo unspecified), the cytotoxicity at 10 µM was 0.246%. The same measure for `CC(=O)N1CCCN(CCCSc2ccccc2Cl)CC1`: 0.269%; for `CNC(=O)c1coc(-c2csc(C)n2)c1`: 6.96%.
